{"source": "ChEMBL document CHEMBL5705899", "about": "(Biochem J, 2014)", "key": {"[1]": {"target": "MAP/microtubule affinity-regulating kinase 4 (Homo sapiens) (UniProt Q96L34)", "test": "Inhibition of recombinant human N-terminal His6-tagged MARK4 (2 to 752 residues) expressed in baculovirus infected Sf21 cells assessed as remaining activity at 1 uM using KKKVSRSGLYRSPSMPENLNRPR as substrate incubated for 30 mins in presence of [gamma-33P]ATP by filter binding method relative to control"}, "[2]": {"target": "Serine/threonine-protein kinase PINK1, mitochondrial (Homo sapiens) (UniProt Q9BXM7)", "test": "Inhibition of recombinant human N-terminal MBP-tagged PINK1 (1 to 570 residues) expressed in Escherichia coli assessed as remaining activity at 1 uM using KKSRGDYMTMQIG as substrate incubated for 30 mins in presence of [gamma-33P]ATP by filter binding method relative to control"}, "[3]": {"target": "Homeodomain-interacting protein kinase 1 (Homo sapiens) (UniProt Q86Z02)", "test": "(§1) Inhibition of recombinant human N-terminal GST-tagged HIPK1 (158 to 555 residues) expressed in Escherichia coli assessed as remaining activity at 1 uM using MBP as substrate incubated for 30 mins in presence of [gamma-33P]ATP by filter binding method relative to control"}, "[4]": {"target": "Insulin-like growth factor 1 receptor (Homo sapiens) (UniProt P08069)", "test": "Inhibition of recombinant human N-terminal His6-tagged IGF1R (954 to 1367 residues) expressed in baculovirus infected Sf21 cells assessed as remaining activity at 1 uM using KKKSPGEYVNIEFG as substrate incubated for 30 mins in presence of [gamma-33P]ATP by filter binding method relative to control"}, "[5]": {"target": "Ephrin type-B receptor 1 (Homo sapiens) (UniProt P54762)", "sequence (P54762 whole entry, the tested form may be a part)": "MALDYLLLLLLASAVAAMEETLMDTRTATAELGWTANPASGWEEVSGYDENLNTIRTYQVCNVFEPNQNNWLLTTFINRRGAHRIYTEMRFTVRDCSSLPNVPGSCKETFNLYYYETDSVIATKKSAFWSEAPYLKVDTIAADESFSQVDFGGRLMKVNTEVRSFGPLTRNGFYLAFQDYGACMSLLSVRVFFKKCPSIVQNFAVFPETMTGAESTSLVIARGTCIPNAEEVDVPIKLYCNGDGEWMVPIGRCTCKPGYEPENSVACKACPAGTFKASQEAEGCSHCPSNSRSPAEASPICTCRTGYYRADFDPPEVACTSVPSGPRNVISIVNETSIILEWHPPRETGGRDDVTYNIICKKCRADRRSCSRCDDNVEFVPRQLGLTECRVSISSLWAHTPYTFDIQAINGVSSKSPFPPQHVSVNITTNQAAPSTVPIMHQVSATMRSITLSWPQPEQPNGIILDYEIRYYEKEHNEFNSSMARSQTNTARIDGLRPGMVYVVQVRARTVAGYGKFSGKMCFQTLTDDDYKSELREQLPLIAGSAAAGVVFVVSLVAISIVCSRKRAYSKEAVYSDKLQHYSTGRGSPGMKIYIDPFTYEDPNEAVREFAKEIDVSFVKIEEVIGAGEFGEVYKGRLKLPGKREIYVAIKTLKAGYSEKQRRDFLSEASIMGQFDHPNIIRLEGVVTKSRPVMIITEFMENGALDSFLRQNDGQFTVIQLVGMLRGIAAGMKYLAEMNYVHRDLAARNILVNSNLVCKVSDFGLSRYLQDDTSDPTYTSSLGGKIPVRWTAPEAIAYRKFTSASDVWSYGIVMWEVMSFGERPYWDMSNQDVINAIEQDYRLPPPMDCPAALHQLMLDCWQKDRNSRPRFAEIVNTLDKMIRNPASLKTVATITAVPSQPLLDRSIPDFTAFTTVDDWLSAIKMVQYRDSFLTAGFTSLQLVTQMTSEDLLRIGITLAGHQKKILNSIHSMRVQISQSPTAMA", "test": "Inhibition of recombinant human N-terminal His6-tagged EPHB1 (565 to 984 residues) expressed in baculovirus infected Sf21 cells assessed as remaining activity at 1 uM using Poly (Glu,Tyr) as substrate incubated for 30 mins in presence of [gamma-33P]ATP by filter binding method relative to control"}, "[6]": {"target": "Tyrosine-protein kinase ABL1 (Homo sapiens) (UniProt P00519)", "sequence (P00519 whole entry)": "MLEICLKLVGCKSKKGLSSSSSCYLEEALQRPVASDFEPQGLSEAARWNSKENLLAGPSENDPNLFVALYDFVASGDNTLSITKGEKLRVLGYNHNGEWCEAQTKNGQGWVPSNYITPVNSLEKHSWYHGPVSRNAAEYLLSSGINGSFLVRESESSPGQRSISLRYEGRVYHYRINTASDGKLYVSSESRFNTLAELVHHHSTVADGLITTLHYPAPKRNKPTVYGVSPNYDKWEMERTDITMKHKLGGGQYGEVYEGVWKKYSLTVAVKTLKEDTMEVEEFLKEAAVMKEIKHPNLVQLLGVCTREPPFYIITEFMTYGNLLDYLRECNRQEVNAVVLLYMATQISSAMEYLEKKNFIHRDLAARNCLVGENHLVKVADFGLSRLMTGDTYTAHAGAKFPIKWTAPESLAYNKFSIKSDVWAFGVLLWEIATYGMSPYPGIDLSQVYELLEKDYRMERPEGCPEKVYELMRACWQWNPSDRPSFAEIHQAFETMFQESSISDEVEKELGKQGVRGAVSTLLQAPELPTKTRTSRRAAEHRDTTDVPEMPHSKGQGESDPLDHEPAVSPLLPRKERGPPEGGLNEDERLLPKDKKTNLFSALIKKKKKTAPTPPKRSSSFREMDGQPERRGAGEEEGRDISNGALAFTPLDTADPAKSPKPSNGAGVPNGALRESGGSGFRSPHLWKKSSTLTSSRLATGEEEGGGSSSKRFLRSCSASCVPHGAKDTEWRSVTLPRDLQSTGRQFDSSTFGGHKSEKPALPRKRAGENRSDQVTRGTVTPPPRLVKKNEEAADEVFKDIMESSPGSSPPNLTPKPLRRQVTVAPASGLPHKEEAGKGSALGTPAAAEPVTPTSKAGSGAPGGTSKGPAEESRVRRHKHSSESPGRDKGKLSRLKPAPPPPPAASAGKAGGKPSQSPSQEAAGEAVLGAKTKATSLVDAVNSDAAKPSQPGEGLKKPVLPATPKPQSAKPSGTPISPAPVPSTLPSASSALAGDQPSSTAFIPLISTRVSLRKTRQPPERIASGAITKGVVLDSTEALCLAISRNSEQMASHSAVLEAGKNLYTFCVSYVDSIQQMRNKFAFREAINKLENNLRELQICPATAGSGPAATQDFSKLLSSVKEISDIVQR", "test": "as §1, with “ABL (118” for “HIPK1 (158”, “535” for “555”, “coli co-expressed with His-tagged YopH” for “coli”, “EAIYAAPFAKKK” for “MBP”"}, "[7]": {"target": "Ephrin type-A receptor 2 (Homo sapiens) (UniProt P29317)", "sequence (P29317 whole entry)": "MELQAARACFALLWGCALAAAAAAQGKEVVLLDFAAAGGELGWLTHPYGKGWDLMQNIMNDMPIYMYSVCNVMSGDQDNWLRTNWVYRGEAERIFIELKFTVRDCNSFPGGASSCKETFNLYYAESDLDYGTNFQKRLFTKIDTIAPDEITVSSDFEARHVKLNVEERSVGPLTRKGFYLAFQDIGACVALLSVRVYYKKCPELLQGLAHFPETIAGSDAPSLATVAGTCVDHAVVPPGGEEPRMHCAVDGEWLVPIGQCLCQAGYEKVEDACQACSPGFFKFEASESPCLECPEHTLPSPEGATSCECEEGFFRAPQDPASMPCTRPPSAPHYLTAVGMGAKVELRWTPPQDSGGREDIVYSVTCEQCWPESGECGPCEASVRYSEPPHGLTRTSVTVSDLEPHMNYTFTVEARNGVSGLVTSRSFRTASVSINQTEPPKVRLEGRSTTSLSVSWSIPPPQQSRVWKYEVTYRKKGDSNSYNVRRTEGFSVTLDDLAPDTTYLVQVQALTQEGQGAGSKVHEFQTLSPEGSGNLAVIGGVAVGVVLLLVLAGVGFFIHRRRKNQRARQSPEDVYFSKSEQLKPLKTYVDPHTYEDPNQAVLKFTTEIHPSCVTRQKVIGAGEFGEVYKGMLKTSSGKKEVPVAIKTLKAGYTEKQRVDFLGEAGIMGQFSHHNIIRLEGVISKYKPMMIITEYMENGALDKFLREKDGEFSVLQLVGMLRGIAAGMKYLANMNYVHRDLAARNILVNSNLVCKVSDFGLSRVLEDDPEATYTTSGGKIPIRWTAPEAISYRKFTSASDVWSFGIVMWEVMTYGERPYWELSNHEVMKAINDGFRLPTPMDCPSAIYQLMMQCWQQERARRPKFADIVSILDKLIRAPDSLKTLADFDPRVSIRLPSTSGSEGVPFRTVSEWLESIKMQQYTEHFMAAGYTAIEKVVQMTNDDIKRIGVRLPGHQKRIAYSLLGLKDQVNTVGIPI", "test": "Inhibition of human EPHA2 at 1 uM using polyEy as substrate in presence of 33P-ATP by ProQinase assay"}, "[8]": {"target": "Megakaryocyte-associated tyrosine-protein kinase (Homo sapiens) (UniProt P42679)", "test": "Inhibition of human MATK at 1 uM using polyEy as substrate in presence of 33P-ATP by ProQinase assay"}, "[9]": {"target": "NT-3 growth factor receptor (Homo sapiens) (UniProt Q16288)", "test": "Inhibition of human TRKC at 1 uM using polyEy as substrate in presence of 33P-ATP by ProQinase assay"}, "[10]": {"target": "Tyrosine-protein kinase Fgr (Homo sapiens) (UniProt P09769)", "test": "Inhibition of human FGR at 1 uM using polyEY as substrate in presence of 33P-ATP by ProQinase assay"}, "[11]": {"target": "Tyrosine-protein kinase Tec (Homo sapiens) (UniProt P42680)", "test": "Inhibition of human TEC at 1 uM using polyEY as substrate in presence of 33P-ATP by ProQinase assay"}, "[12]": {"target": "Calcium/calmodulin-dependent protein kinase type IV (Homo sapiens) (UniProt Q16566)", "sequence (Q16566 whole entry)": "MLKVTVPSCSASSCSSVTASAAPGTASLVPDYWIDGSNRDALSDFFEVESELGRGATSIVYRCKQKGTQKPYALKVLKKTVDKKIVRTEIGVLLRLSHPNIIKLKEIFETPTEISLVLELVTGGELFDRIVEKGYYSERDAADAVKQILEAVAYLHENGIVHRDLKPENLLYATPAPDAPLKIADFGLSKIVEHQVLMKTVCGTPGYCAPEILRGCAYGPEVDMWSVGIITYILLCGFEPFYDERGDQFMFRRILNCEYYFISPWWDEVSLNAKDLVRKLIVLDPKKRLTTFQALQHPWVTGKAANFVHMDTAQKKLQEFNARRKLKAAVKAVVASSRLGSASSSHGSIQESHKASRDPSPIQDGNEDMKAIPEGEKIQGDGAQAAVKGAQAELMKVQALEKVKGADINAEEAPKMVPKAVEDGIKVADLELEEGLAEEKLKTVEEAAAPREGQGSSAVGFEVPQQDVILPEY", "test": "Inhibition of human CAMK4 at 1 uM using JUN as substrate in presence of 33P-ATP by ProQinase assay"}, "[13]": {"target": "Dual specificity protein kinase TTK (Homo sapiens) (UniProt P33981)", "test": "Inhibition of human TTK at 1 uM using RBER-CHKtide as substrate in presence of 33P-ATP by ProQinase assay"}, "[14]": {"target": "Hepatocyte growth factor receptor (Homo sapiens) (UniProt P08581)", "test": "Inhibition of human MET at 1 uM using poly(Ala,Glu,Lys,Tyr) as substrate in presence of 33P-ATP by ProQinase assay"}, "[15]": {"target": "Vascular endothelial growth factor receptor 1 (Homo sapiens) (UniProt P17948)", "test": "Inhibition of human VEGFR1 at 1 uM using polyEY as substrate in presence of 33P-ATP by ProQinase assay"}, "[16]": {"target": "Tyrosine-protein kinase ABL1 (Homo sapiens) (UniProt P00519)", "test": "Inhibition of human ABL1 at 1 uM using poly(Ala,Glu,Lys,Tyr) as substrate in presence of 33P-ATP by ProQinase assay"}, "[17]": {"target": "Cyclin-dependent kinase 2/cyclin E1 (Homo sapiens) (UniProt P24864+P24941)", "test": "Inhibition of human CDK2/CycE1 at 1 uM using RBER-CHKtide as substrate in presence of 33P-ATP by ProQinase assay", "format": "protein-complex assay"}, "[18]": {"target": "CDK6/cyclin D1 (Homo sapiens) (UniProt P24385+Q00534)", "test": "Inhibition of human CDK6/CycD1 at 1 uM using RBER-CHKtide as substrate in presence of 33P-ATP by ProQinase assay", "format": "protein-complex assay"}, "[19]": {"target": "G protein-coupled receptor kinase 3 (Homo sapiens) (UniProt P35626)", "test": "Inhibition of human GRK3 at 1 uM using casein as substrate in presence of 33P-ATP by ProQinase assay"}, "[20]": {"target": "Serine/threonine-protein kinase Sgk3 (Homo sapiens) (UniProt Q96BR1)", "test": "Inhibition of human SGK3 at 1 uM using RBER-GSK3 as substrate in presence of 33P-ATP by ProQinase assay"}, "[21]": {"target": "MAP kinase-activated protein kinase 2 (Homo sapiens) (UniProt P49137)", "sequence (P49137 whole entry, looked up)": "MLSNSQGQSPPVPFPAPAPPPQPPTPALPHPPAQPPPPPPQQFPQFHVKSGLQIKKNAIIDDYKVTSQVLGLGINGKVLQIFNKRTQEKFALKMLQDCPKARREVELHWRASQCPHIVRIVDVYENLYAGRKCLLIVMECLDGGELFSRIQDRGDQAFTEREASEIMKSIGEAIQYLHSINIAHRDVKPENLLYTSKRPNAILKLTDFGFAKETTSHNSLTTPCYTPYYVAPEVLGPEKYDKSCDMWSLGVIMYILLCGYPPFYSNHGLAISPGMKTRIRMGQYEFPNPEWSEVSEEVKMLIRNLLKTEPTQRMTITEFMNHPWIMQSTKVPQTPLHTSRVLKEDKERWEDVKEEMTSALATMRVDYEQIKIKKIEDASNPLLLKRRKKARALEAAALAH", "test": "Inhibition of human MAPKAPK2 at 1 uM using RBER-CHKtide as substrate in presence of 33P-ATP by ProQinase assay"}, "[22]": {"target": "Serine/threonine-protein kinase 17A (Homo sapiens) (UniProt Q9UEE5)", "test": "Inhibition of human STK17A at 1 uM using RB-CTF as substrate in presence of 33P-ATP by ProQinase assay"}, "[23]": {"target": "Diacylglycerol kinase alpha (Homo sapiens) (UniProt P23743)", "sequence (P23743 whole entry)": "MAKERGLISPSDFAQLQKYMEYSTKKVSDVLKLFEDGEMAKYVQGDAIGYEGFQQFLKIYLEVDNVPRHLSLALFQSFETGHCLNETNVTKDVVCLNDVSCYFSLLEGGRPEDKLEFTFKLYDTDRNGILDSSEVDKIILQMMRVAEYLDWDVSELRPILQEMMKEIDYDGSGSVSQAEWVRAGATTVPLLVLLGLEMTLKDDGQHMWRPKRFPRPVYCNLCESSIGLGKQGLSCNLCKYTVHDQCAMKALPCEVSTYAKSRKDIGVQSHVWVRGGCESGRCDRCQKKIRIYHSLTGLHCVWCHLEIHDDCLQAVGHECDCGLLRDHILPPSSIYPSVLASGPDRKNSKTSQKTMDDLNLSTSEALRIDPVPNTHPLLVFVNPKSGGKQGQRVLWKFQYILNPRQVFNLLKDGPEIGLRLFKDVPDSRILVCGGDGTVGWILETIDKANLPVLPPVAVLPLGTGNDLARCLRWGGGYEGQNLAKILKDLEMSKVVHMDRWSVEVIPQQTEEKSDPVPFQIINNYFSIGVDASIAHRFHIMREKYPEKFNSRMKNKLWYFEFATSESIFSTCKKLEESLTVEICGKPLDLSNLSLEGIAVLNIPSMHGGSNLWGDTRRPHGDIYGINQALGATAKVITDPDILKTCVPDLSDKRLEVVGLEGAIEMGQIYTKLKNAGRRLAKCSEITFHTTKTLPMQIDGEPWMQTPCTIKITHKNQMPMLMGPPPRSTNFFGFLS", "test": "Inhibition of DGKalpha (unknown origin) at 1 uM"}, "[24]": {"target": "Phosphatidylinositol 4-kinase alpha (Homo sapiens, UniProt P42356)", "test": "Inhibition of PI4Kalpha (unknown origin) using D-myo-PtdIns as substrate incubated for 45 mins by ADP-Glo assay", "outline": "(§2)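 PI4Kα: 1 nM enzyme, 72 μM ATP, 25 μM PtdIns. PI4Kβ: 2 nM enzyme, 220 μM ATP, 50 μM PtdIns. Reactions ran 45 min at ambient temperature; ADP-Glo reagent was added for 40 min, then detection reagent for 30 min, then luminescence was read.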"}, "[25]": {"target": "Phosphatidylinositol 4-kinase beta (Homo sapiens, UniProt Q9UBF8)", "test": "Inhibition of PI4Kbeta (unknown origin) using D-myo-PtdIns as substrate incubated for 45 mins by ADP-Glo assay", "outline": "as §2"}, "[26]": {"target": "Phosphatidylinositol 3-kinase C2 domain-containing subunit gamma (Homo sapiens, UniProt O75747)", "test": "Inhibition of human PIK3C2G using PIP2/PS as substrate by ADP-Glo assay"}}, "note": "The source made the active and inactive calls. The rule behind the calls is not given here.", "data": [{"smiles": "CC(C)(O)CNc1ncc(-c2ccnc(Nc3ccnc(Cl)c3)n2)c(CC2CC2)n1", "values": [{"measurement": "Activity", "setting": "[1]", "result": 115, "unit": "%"}, {"measurement": "Activity", "setting": "[2]", "result": 109, "unit": "%"}, {"measurement": "Activity", "setting": "[3]", "result": 108, "unit": "%"}, {"measurement": "Activity", "setting": "[4]", "result": 101, "unit": "%"}, {"measurement": "Activity", "setting": "[5]", "result": 99, "unit": "%"}, {"measurement": "Activity", "setting": "[6]", "result": 87, "unit": "%"}, {"measurement": "inhibition", "setting": "[7]", "result": "inactive"}, {"measurement": "inhibition", "setting": "[8]", "result": "inactive"}, {"measurement": "inhibition", "setting": "[9]", "result": "inactive"}, {"measurement": "inhibition", "setting": "[10]", "result": "inactive"}, {"measurement": "inhibition", "setting": "[11]", "result": "inactive"}, {"measurement": "inhibition", "setting": "[12]", "result": "inactive"}, {"measurement": "inhibition", "setting": "[13]", "result": "inactive"}, {"measurement": "inhibition", "setting": "[14]", "result": "inactive"}, {"measurement": "inhibition", "setting": "[15]", "result": "inactive"}, {"measurement": "inhibition", "setting": "[16]", "result": "inactive"}, {"measurement": "inhibition", "setting": "[17]", "result": "inactive"}, {"measurement": "inhibition", "setting": "[18]", "result": "inactive"}, {"measurement": "inhibition", "setting": "[19]", "result": "inactive"}, {"measurement": "inhibition", "setting": "[20]", "result": "inactive"}, {"measurement": "inhibition", "setting": "[21]", "result": "inactive"}, {"measurement": "inhibition", "setting": "[22]", "result": "inactive"}, {"measurement": "inhibition", "setting": "[23]", "result": "inactive"}, {"measurement": "IC50", "setting": "[24]", "result": 4.07, "unit": "µM"}, {"measurement": "IC50", "setting": "[25]", "result": 1.07, "unit": "µM"}, {"measurement": "IC50", "setting": "[26]", "result": "> 10", "unit": "µM"}]}]}
